Values joined by “and” are separate entries in the source; they are usually repeats but may differ in a detail not shown here. Identical values can stand only once.
Columns and labels:
Rattus norvegicus [1] = test: Percent reduction of edema was measured after oral administration at 200 mg/kg using carrageenan-induced pedal edema assay; assay type: functional
Outline: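 Rats fasted 2 h; single oral 200 mg/kg in 0.25% methylcellulose, vehicle controls. Carrageenan (1% sterile, 0.05 cm³) injected into left hind foot pad 1 h after dosing. Paw volume measured at peak swelling, 3 h, by displacement apparatus; edema from differential paw volume, expressed as % reduction vs control.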

[2] = (§1) Lethal dose of compound was determined in mice by standard multidimensional observational assay; assay type: toxicity, organism-based; settings: mouse, in vivo
Outline: (§2)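 Approximate LD50 in mice, estimated from a standard multidimensional observational assay and calculated by the Litchfield–Wilcoxon method.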

Mus musculus = species on record: Mus musculus; test: as §1; assay type: toxicity, organism-based; settings: in vivo; outline: as §2
Rattus norvegicus [3] = test: Effective dose of compound that reduce edema by at least 25% in 50% of animals; assay type: functional
Outline: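 Rats, fasted 2 h, water ad libitum; compound given orally in 0.25% methylcellulose, controls vehicle only, at several doses below the 200 mg/kg screen. Carrageenan (1% sterile, 0.05 cm³) injected into left hind foot pad 1 h later. Paw volume measured at 3 h.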

Rattus norvegicus [4] = test: Effective dose of compound that reduce edema in adrenolectomized rats by at least 25% in 50% of animals; assay type: functional
Outline: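 Rats adrenalectomized several days before assay; otherwise as the intact-rat test: fasted 2 h, oral dosing in 0.25% methylcellulose at several doses, carrageenan (1%, 0.05 cm³) into left hind foot pad 1 h later, paw volume at 3 h.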

[5] = Rattus norvegicus, read-out: ED50

| Compound | Reduction (Rattus norvegicus [1]; 200 mg/kg) | LD50 [2] | LD50 (Mus musculus) | Reduction (Rattus norvegicus [1]) | ED50 (Rattus norvegicus [3]) | ED50 (Rattus norvegicus [3]; [5]) | ED50 (Rattus norvegicus [4]) |
| --- | --- | --- | --- | --- | --- | --- | --- |
| Cc1cc(=O)c(C(=O)Nc2ccccc2Cl)c(C)n1-c1ccccc1Cl | 2% and 8% | 562 mg/kg | 562 mg/kg | – | – | – | – |
| COc1ccc(OC)c(NC(=O)c2c(C)n(-c3cc(OC)ccc3OC)c(C)cc2=O)c1 | – | 562 mg/kg | – | 0% | – | – | – |
| Cc1cc(=O)c(C(=O)Nc2ccccc2)c(C)n1-c1ccccc1 | 25% and 33% | 562 mg/kg | 562 mg/kg | – | >200 mg/kg | 200 mg/kg | – |
| Cc1ccccc1NC(=O)c1c(C)n(-c2ccccc2C)c(C)cc1=O | 17% and 49% | 562 mg/kg | – | – | – | 80 mg/kg | 84.8 mg/kg |
| Cc1cccc(NC(=O)c2c(C)n(-c3cccc(C)c3C)c(C)cc2=O)c1C | – | 562 mg/kg | – | 0% | – | – | – |
| Cc1c(Br)c(=O)c(C(=O)Nc2ccccc2)c(C)n1-c1ccccc1 | – | 562 mg/kg | – | 23% | – | – | – |
| Cc1cccc(C)c1NC(=O)c1c(C)n(-c2c(C)cccc2C)c(C)cc1=O | 31% and 26% | – | – | – | – | – | – |
| Cc1cc(=O)c(C(=O)Nc2ccc(Cl)cc2)c(C)n1-c1ccc(Cl)cc1 | 58% and 62% | – | – | – | – | – | – |
| O=C(Nc1ccccc1)c1c(-c2ccccc2)n(-c2ccccc2)c(-c2ccccc2)cc1=O | – | 562 mg/kg | – | 0% | – | – | – |
| COc1ccccc1NC(=O)c1c(C)n(-c2ccccc2OC)c(C)cc1=O | – | 562 mg/kg | 300 mg/kg | – | – | 28 mg/kg | 200 mg/kg |
| Cc1cc(C)c(NC(=O)c2c(C)n(-c3c(C)cc(C)cc3C)c(C)cc2=O)c(C)c1 | – | – | – | 53% | – | – | – |

From ChEMBL document CHEMBL1122003, “Preparation and antiinflammatory activity of 2- and 4-pyridones” (J Med Chem, 1982)
